The text below walks through data of ChEMBL document CHEMBL1127469, “Decapeptide agonists of human C5a: the relationship between conformation and spasmogenic and platelet aggregatory activities” (J Med Chem, 1994).

The species entered for assay [1] is Homo sapiens. Description: Effective dose required for smooth muscle contraction in human fetal artery. It counts as functional. As to conditions: Muscle tissue. The method in brief:
(§1)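 Isometric contraction of tissue strips in 2 mL organ baths of Krebs-Ringers solution, 37 °C, pH 7.4, gassed with 95% O2/5% CO2, equilibrated 1 h. Tachyphylaxis prevents cumulative curves, so each strip gets one peptide concentration, then histamine 10 μM. Response is taken as % of the histamine maximum. EC50 comes from probit analysis, reported as pD2 (-log EC50, M), mean ± SE.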

For assay [2], the species on record is Cavia porcellus. Description: Platelet aggregation in guinea pig. Type of assay: functional. The method in brief: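 Platelet-rich plasma from arterial blood of anesthetized male Hartley guinea pigs, diluted to 3 × 10^8 platelets/mL in 0.39% sodium citrate. Peptides are serially diluted 1.5-fold and shaken with plasma and a 3 mm glass bead at 100 rpm, 5 min, 37 °C. Aggregation is scored visually at 40×. The threshold is the greatest dilution giving visible aggregation. At least three independent duplicate runs; C5a and C3a serve as standards.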

The target of assay [3] is T1, C5a anaphylatoxin chemotactic receptor 1 (Homo sapiens) (UniProt P21730).
T1 sequence (whole entry): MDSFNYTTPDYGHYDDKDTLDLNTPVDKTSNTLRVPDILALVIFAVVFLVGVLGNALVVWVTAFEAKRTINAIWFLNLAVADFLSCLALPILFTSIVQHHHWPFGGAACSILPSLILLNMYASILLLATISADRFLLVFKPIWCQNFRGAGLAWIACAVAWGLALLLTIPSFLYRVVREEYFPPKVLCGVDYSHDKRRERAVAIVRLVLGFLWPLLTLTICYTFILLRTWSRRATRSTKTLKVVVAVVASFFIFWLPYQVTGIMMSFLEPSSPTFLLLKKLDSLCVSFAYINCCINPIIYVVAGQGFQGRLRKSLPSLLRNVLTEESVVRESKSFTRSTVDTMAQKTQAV
Description: Pharmacological activity against C5a receptor in human fetal artery. In short, it runs like this:
as §1

For assay [4], the species on record is Cavia porcellus. Description: Effective dose required for smooth muscle contraction in Guinea pig lung parenchyma. Type of assay: functional. In short, it runs like this: as §1
The subject of assay [5] is C5a anaphylatoxin chemotactic receptor 1 (Cavia porcellus). As to the kind of experiment: Tested for pharmacological activity against C5a receptor in Guinea pig lung parenchyma.
The target in assay [6] is T2, C5a anaphylatoxin chemotactic receptor 1 (Cavia porcellus) (UniProt O70129).
T2 sequence (whole entry): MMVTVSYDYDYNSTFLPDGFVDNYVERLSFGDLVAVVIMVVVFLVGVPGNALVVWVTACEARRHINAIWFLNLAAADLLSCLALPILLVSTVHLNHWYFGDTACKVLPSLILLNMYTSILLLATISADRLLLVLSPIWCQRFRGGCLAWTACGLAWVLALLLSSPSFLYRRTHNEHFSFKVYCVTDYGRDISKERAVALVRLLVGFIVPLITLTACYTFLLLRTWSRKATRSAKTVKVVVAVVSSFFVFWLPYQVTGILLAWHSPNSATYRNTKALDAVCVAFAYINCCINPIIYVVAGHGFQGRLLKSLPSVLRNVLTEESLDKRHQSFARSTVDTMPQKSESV
Description: Pharmacological activity against C5a receptor in guinea pig ileum. It counts as tissue-based. The method in brief:
as §1

The species entered for assay [7] is Cavia porcellus. Description: Effective dose required for smooth muscle contraction in guinea pig ileum. It counts as functional. To be noted: Muscle tissue. The method in brief: as §1

Bridge positions count the residues as written; N and C are the ends. Peptide text beside a SMILES is read from it.

A word on the EC50: it is the concentration needed to bring the measured effect to its halfway point.

In the case of `CSCC[C@H](NC(=O)[C@H](CC(=O)O)NC(=O)[C@H](CCCCN)NC(=O)[C@H](Cc1ccccc1)NC(=O)[C@H](CO)NC(=O)[C@@H](N)Cc1ccc(O)cc1)C(=O)N[C@@H](CCC(N)=O)C(=O)N[C@@H](CC(C)C)C(=O)N1CCC[C@H]1C(=O)N[C@@H](CCCN=C(N)N)C(=O)O`, in assay [1], the EC50 was greater than 1000 µM. Further, the Platelet aggregation in assay [2] turned out to be 225 µM. The same compound showed a pD2 in assay [3] of less than 3.

For the compound `CSCC[C@H](NC(=O)[C@H](CC(=O)O)NC(=O)[C@H](CCCCN)NC(=O)[C@H](Cc1ccccc1)NC(=O)[C@H](CO)NC(=O)[C@@H](N)Cc1ccc(O)cc1)C(=O)N[C@@H](CCC(N)=O)C(=O)N[C@@H](CC(C)C)C(=O)N[C@H](C)C(=O)N[C@@H](CCCN=C(N)N)C(=O)O`, the EC50 in assay [1] is 12.2 µM. Further, the Platelet aggregation in assay [2] stood at 20 µM. Besides, the pD2 in assay [3] was 5.42.

The compound `CSCC[C@H](NC(=O)CNC(=O)[C@H](CCCCN)NC(=O)[C@H](Cc1ccccc1)NC(=O)[C@H](CO)NC(=O)[C@@H](N)Cc1ccc(O)cc1)C(=O)N[C@@H](CC(C)C)C(=O)N[C@@H](CC(C)C)C(=O)NCC(=O)N[C@H](CCCN=C(N)N)C(=O)O` had an EC50 in assay [1] of 40 µM. Besides, the pD2 in assay [3] amounted to 4.43.

As for `CSCC[C@H](NC(=O)CNC(=O)[C@H](CCCCN)NC(=O)[C@H](Cc1ccccc1)NC(=O)[C@H](CO)NC(=O)[C@@H](N)Cc1ccc(O)cc1)C(=O)N[C@@H](CC(C)C)C(=O)N[C@@H](CC(C)C)C(=O)NCC(=O)N[C@@H](CCCN=C(N)N)C(=O)O`, the EC50 is 4.9 µM in assay [1], 15.1 µM in assay [4] and 26.8 µM in assay [7]. In addition, the pD2 in assay [5] worked out at 5; in assay [6], 4.61; in assay [3], 5.34. Further, the Platelet aggregation in assay [2] amounted to 10.5 µM.

In assay [1], `CSCC[C@H](NC(=O)[C@H](CC(=O)O)NC(=O)[C@H](CCCCN)NC(=O)[C@H](Cc1ccccc1)NC(=O)[C@H](CO)NC(=O)[C@@H](N)Cc1ccc(O)cc1)C(=O)N[C@@H](CCC(N)=O)C(=O)N[C@@H](CC(C)C)C(=O)N[C@@H](C)C(=O)N[C@@H](CCCN=C(N)N)C(=O)O` gave an EC50 of 122 µM. Further, in assay [2], the Platelet aggregation amounted to 34 µM. In addition, the pD2 in assay [3] was determined as 4.04.

As to `CSCC[C@H](NC(=O)[C@H](CC(=O)O)NC(=O)[C@H](CCCCN)NC(=O)[C@H](Cc1ccccc1)NC(=O)[C@H](CO)NC(=O)[C@@H](N)Cc1ccc(O)cc1)C(=O)N1CCC[C@H]1C(=O)N[C@@H](C)C(=O)NCC(=O)N[C@@H](CCCN=C(N)N)C(=O)O`, the EC50 in assay [1] is greater than 1000 µM. Moreover, the Platelet aggregation in assay [2] amounted to 101 µM. The compound also displayed a pD2 in assay [3] of less than 3.

In the case of `CC(C)C[C@H](NC(=O)[C@@H]1CCCN1C(=O)[C@H](C)NC(=O)[C@H](CC(=O)O)NC(=O)[C@H](CCCCN)NC(=O)[C@H](Cc1ccccc1)NC(=O)[C@H](CO)NC(=O)[C@@H](N)Cc1ccc(O)cc1)C(=O)NCC(=O)N[C@@H](CCCN=C(N)N)C(=O)O`, the EC50 in assay [1] was 1.74 µM; in assay [7], 26.6 µM. The pD2 came to 4.79 in assay [6] and 6.11 in assay [3]. This compound showed a Platelet aggregation in assay [2] of 7.4 µM.

On to `CSCC[C@H](NC(=O)[C@H](CC(=O)O)NC(=O)[C@H](CCCCN)NC(=O)[C@H](Cc1ccccc1)NC(=O)[C@H](CO)NC(=O)[C@@H](N)Cc1ccc(O)cc1)C(=O)N1CCC[C@H]1C(=O)N[C@@H](CC(C)C)C(=O)NCC(=O)N[C@@H](CCCN=C(N)N)C(=O)O`, for which the results for the EC50 in assay [1], in assay [4] and in assay [7] were 1.13 µM, 8.1 µM and 11.5 µM, respectively. Besides, the pD2 was determined as 5.14 in assay [6] and 6.18 in assay [3]. In assay [2], the Platelet aggregation is 6.3 µM.

The compound `C[C@H](NC(=O)[C@@H]1CCCN1C(=O)[C@H](CCS)NC(=O)[C@H](CC(=O)O)NC(=O)[C@H](CCCCN)NC(=O)[C@H](Cc1ccccc1)NC(=O)[C@H](CO)NC(=O)[C@@H](N)Cc1ccc(O)cc1)C(=O)N[C@H](C)C(=O)N[C@@H](CCCN=C(N)N)C(=O)O` had a pD2 in assay [3] of 4.86.

`CC(C)C[C@H](NC(=O)[C@@H]1CCCN1C(=O)[C@H](CS)NC(=O)[C@H](CC(=O)O)NC(=O)[C@H](CCCCN)NC(=O)[C@H](Cc1ccccc1)NC(=O)[C@H](CO)NC(=O)[C@@H](N)Cc1ccc(O)cc1)C(=O)N[C@@H](CS)C(=O)N[C@@H](CCCN=C(N)N)C(=O)O` (H-YSFKDCPLCR-OH) returned an EC50 in assay [1] of 26.6 µM. The compound further registered a Platelet aggregation in assay [2] of 4.1 µM. For the same compound, in assay [3], the pD2 was found to be 4.67.

`CC(C)C[C@@H]1NC(=O)[C@@H]2CCCN2C(=O)[C@@H](NC(=O)[C@H](CC(=O)O)NC(=O)[C@H](CCCCN)NC(=O)[C@H](Cc2ccccc2)NC(=O)[C@H](CO)NC(=O)[C@@H](N)Cc2ccc(O)cc2)CSSC[C@@H](C(=O)N[C@@H](CCCN=C(N)N)C(=O)O)NC1=O` (H-YSFKDCPLCR-OH; disulfide 6-9) had an EC50 in assay [1] of 162 µM. Also, the Platelet aggregation in assay [2] was greater than 410 µM. The pD2 in assay [3] was less than 4.

As to H-ISFKDMQLGR-OH, the Platelet aggregation in assay [2] was found to be 86.3 µM.

The compound H-YSFKDCPLGR-OH came in with an EC50 in assay [1] of 2.04 µM. Moreover, the Platelet aggregation in assay [2] was 2.3 µM. The compound also had a pD2 in assay [3] of 5.79.

Take H-YSFKDMPPGR-OH: the EC50 in assay [1] came out at 25.1 µM. The Platelet aggregation in assay [2] came out at 80 µM. Moreover, the pD2 in assay [3] is 4.68.

Turning to H-YSFKDMQLGR-OH, the results for the EC50 in assay [1], in assay [4] and in assay [7] were 11.2 µM, 28.4 µM and 37.5 µM, respectively. Moreover, the pD2 was determined as 4.51 in assay [6] and 5.05 in assay [3]. In assay [2], the Platelet aggregation worked out at 22.9 µM.

As to H-YSFKDMQPGR-OH, the values for the EC50 in assay [1] and in assay [7] were 48 µM and 344 µM, respectively. Besides, the pD2 in assay [6] was 3.64; in assay [3], 4.4. The Platelet aggregation in assay [2] stood at 500 µM.

Turning to H-YSFKGLLLGR-OH, the EC50 amounted to 6.6 µM in assay [1], 22.1 µM in assay [4] and 18.1 µM in assay [7]. The pD2 in assay [6] was found to be 4.74; in assay [3] it was 5.21. The compound also registered a Platelet aggregation in assay [2] of 21 µM.

With H-YSFKGMPLGR-OH, it took 0.59 µM to reach a half-maximal effect in assay [1] (EC50). The compound also gave a Platelet aggregation in assay [2] of 6.3 µM. In assay [3], this compound came in with a pD2 of 6.23.
